High-throughput results deposited in PubChem by several laboratories.
Sampled rows, rich in hits. Any-hit rate of the full collection: about 9.6%.
PTEN del growth – growth suppressors of cells with PTEN tumor suppressor deletion; viability, % at 10 µM; actives 1.2% (n = 140,000); HCT116 PTEN-null viability, CellTiter-Glo, 60 h; stronger effect = lower value;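 active = viability at or below a set limit, 4 SD under the median of all tested compounds, cut at about 3.7% in these data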;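 also: PTEN knockout HCT116 line with beta catenin targeted HCT116 as companion control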
TNAP inh no acc – blocks human TNAP activity with no phosphate acceptor present; purified TNAP, CDP-star luminescence, 30 min; inhibition, % at 20 µM; actives 0.26% (n = 200,000); AID 1012;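 active = tissue-nonspecific alkaline phosphatase inhibition above about 50% at 20 µM in the single-dose screen, limit read from the data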
Target sequence (P05186 whole entry, looked up): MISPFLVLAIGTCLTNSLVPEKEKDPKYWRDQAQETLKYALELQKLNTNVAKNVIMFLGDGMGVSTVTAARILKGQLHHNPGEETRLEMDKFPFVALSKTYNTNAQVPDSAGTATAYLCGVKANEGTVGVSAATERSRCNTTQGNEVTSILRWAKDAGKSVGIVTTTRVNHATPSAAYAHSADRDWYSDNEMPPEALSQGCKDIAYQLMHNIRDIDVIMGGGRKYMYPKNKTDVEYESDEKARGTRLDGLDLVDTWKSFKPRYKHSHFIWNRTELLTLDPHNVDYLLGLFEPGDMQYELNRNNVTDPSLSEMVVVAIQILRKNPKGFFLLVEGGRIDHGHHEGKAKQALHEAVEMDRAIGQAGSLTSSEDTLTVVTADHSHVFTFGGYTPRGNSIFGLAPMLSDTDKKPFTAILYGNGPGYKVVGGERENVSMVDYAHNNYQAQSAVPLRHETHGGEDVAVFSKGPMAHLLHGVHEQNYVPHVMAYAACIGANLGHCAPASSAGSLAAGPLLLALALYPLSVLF
bCat KO growth – beta-catenin-lacking colon tumor cell growth suppression; HCT116 beta-catenin knockout viability, CellTiter-Glo, 60 h; stronger effect = lower value; viability, % at 10 µM; AID 818; actives 1.5% (n = 140,000);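 active = viability at or under a set limit, the compound median less 4 SD, cut at about 6% in these data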
TNAP inh hiacc – inhibitors of human TNAP at high phosphate acceptor concentration; P05186; purified TNAP, CDP-star luminescence, 1 M DEA; inhibition, % at 20 µM; actives 0.03% (n = 200,000);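 active = over 50% inhibition of tissue-nonspecific alkaline phosphatase at 20 µM in the single-dose screen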
TNAP act hi DEA – increases human TNAP activity under high phosphate acceptor concentration. P05186. 200,000 tested, under 10 active. activation factor at 20 µM. purified TNAP, CDP-star luminescence, 1 M DEA, 30 min; stronger effect = higher value; 0 = EDTA background, 1 = DMSO-only activity. AID 1136;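 active = activation factor at least 2 at 20 µM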
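Dosing: 20 µM single point. System: human TNAP. Amount: TNAP 1/800 final. Incubation: 30 min, room temperature. Read-out: TNAP activation factor scaled between EDTA and DMSO control wells. Signal: luminescence from CDP-star hydrolysis. Medium: 1 M DEA, pH 9.8, Mg2+, Zn2+. Control set: EDTA negative control, DMSO positive control.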
Lmaj promast – Leishmania major promastigote growth inhibition | Leishmania major promastigotes, resazurin fluorescence viability | inhibition, % at 10 µM | actives 9% (n = 200,000); in the data active = inhibition above about 50%;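 also: promastigotes grown with compound for 44 hours at 28 °C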
Each line names hits and unclear results; the compound was inactive in the other large screens.

CCN(CC)CCCC(C)N=C(c1ccccc1)c1c(O)n(C)c(=O)n(C)c1=O (stereo not drawn)	Lmaj promast 95.0
Oc1c(Br)cc(Br)cc1CN1CCN(Cc2ccccc2)CC1	Lmaj promast 73.5
O=C(c1ccc(Cl)cc1)C1CCCN(Cc2cccc3cccnc23)C1 (stereo not drawn)	Lmaj promast 82.8 (no result: PTEN del growth, bCat KO growth)
Cc1ccc(OP(N)(=O)Oc2ccc(C)cc2)cc1	none (no result: PTEN del growth, bCat KO growth)
Cc1ccc(OCC(=O)N2CCN(CC3CC4C=CC3C4)CC2)cc1 (stereo not drawn)	Lmaj promast 77.7
Cc1cc(Cl)ccc1C(=O)C1CCCN(Cc2ccon2)C1 (stereo not drawn)	none (no result: PTEN del growth, bCat KO growth)
OC1/C(=C/c2ccc(Cl)cc2Cl)N2CCC1CC2 (stereo not drawn)	none (no result: PTEN del growth, bCat KO growth)
CS(=O)(=O)N1CCN(C(=N)N[N+](=O)[O-])CC1	none (no result: PTEN del growth, bCat KO growth)
O=c1c2ccccc2nc(SCC2CCCCO2)n1-c1ccccc1 (stereo not drawn)	Lmaj promast 75.7
FC(F)=C(F)CCSc1ncn[nH]1	none (no result: PTEN del growth, bCat KO growth)
O=C(COc1ccccc1)N1CCN(CC2CC3C=CC2C3)CC1 (stereo not drawn)	Lmaj promast 90.7
CN1CCN(c2ccc([N+](=O)[O-])c(N)c2)CC1	Lmaj promast 52.0
Cc1cccc(CN2CCCC(C(=O)c3cccc(OC(C)C)c3)C2)n1 (stereo not drawn)	Lmaj promast 59.8 (no result: PTEN del growth, bCat KO growth)
O=c1[nH]c(=O)n(Cc2ccco2)c(O)c1/C=N/N1CCCCC1	none
CN1CCN(c2ccc([N+](=O)[O-])c(N3CCCCC3)c2)CC1	Lmaj promast 93.7 (no result: PTEN del growth, bCat KO growth)
C[N+](C)(C)c1ccccc1	none (no result: PTEN del growth, bCat KO growth)
O=C1NC(=O)C(=Cc2cc([N+](=O)[O-])ccc2N2CCCCC2)C(=O)N1	Lmaj promast 96.7 (no result: PTEN del growth, bCat KO growth)
COc1ccccc1OCCCn1cc(C=O)c2ccccc21	none (no result: PTEN del growth, bCat KO growth)
O=[N+]([O-])c1cc(F)c(N2CCCCCC2)cc1N1CCNCC1	Lmaj promast 100.6 (no result: PTEN del growth, bCat KO growth)
CC/C(=N\Nc1ccccc1)c1c(O)n(C)c(=O)n(C)c1=O	Lmaj promast 61.1
CC(C)(C)C(=O)Cn1c(NCCCl)nc2ccccc21	none (no result: PTEN del growth, bCat KO growth)
O=C(NC(Cc1cnc[nH]1)C(=O)O)c1ccccc1 (stereo not drawn)	none (no result: PTEN del growth, bCat KO growth)
C(#CCN1CCCCC1)COCc1ccccc1	Lmaj promast 89.5 (no result: PTEN del growth, bCat KO growth)
CC1(C)CC(CCNCc2ccc3c(c2)OCO3)(Cc2ccccc2)CCO1 (stereo not drawn)	Lmaj promast 89.4 (no result: PTEN del growth, bCat KO growth)
CCOc1ccc(N2C(=O)NC(=O)/C(=C\c3cc(OC)c(OC)cc3[N+](=O)[O-])C2=O)cc1	Lmaj promast 56.1
O=C(c1ccc(Cl)cc1)C1CCCN(Cc2ccc3nonc3c2)C1 (stereo not drawn)	Lmaj promast 84.7 (no result: PTEN del growth, bCat KO growth)
COc1ccc(OCC#CCN2CCCCCC2)cc1	Lmaj promast 85.4 (no result: PTEN del growth, bCat KO growth)
Nc1cc(N2CCNCC2)ccc1[N+](=O)[O-]	none
O=C(Cc1ccc(Br)cc1)N1CCN(Cc2ccccc2)CC1	Lmaj promast 87.4
COc1ccc(CN2CCCC(C(=O)c3sccc3C)C2)cc1O (stereo not drawn)	none (no result: PTEN del growth, bCat KO growth)
CCCCn1c(O)c(C(CC)=NCc2cc(OC)cc(OC)c2)c(=O)[nH]c1=O	Lmaj promast 99.6
COc1cccc(C(=O)C2CCCN(Cc3ccc4nsnc4c3)C2)c1 (stereo not drawn)	Lmaj promast 87.4 (no result: PTEN del growth, bCat KO growth)
O=C1NC(=O)N(Cc2ccco2)C(=O)/C1=C/c1ccc(-c2cccc([N+](=O)[O-])c2)o1	Lmaj promast 98.8
CCCn1cc(CN2CCCC(C(=O)c3cccc(OC)c3)C2)c(C)n1 (stereo not drawn)	none (no result: PTEN del growth, bCat KO growth)
COc1ccc(N2C(=O)NC(=O)/C(=C\c3ccc([N+](=O)[O-])s3)C2=O)cc1	Lmaj promast 97.3 (no result: PTEN del growth, bCat KO growth)
CCn1cc(CN2CCCC(C(=O)c3cccc(OC)c3)C2)c(C)n1 (stereo not drawn)	Lmaj promast 78.2 (no result: PTEN del growth, bCat KO growth)
O=[N+]([O-])c1ccc(N2CCNCC2)c2ncccc12	none
O=[N+]([O-])c1ccc(N2CCNCC2)cc1N1CCCCCC1	Lmaj promast 99.2 (no result: PTEN del growth, bCat KO growth)
Cc1cc(Oc2ccc(C(F)(F)F)cc2[N+](=O)[O-])c2c3c(c(=O)oc2c1)CCCC3	none
O=C(c1cc(F)ccc1F)C1CCCN(CCCc2ccccc2)C1 (stereo not drawn)	Lmaj promast 82.2 (no result: PTEN del growth, bCat KO growth)
CCOc1ccc(N2C(=O)NC(=O)/C(=C\c3ccc(N4CCOCC4)cc3C)C2=O)cc1	none (no result: PTEN del growth, bCat KO growth)
COc1cccc(C(=O)C2CCCN(Cc3cnn(C(C)C)c3)C2)c1 (stereo not drawn)	Lmaj promast 71.0 (no result: PTEN del growth, bCat KO growth)
c1ccc2c(c1)CSc1ccccc1C2C1=NCCN1 (stereo not drawn)	none
O=C(c1ccc(Cl)cc1)C1CCCN(Cc2cccc3ncccc23)C1 (stereo not drawn)	Lmaj promast 80.6 (no result: PTEN del growth, bCat KO growth)
CC(C)(C)c1cc([N+](=O)[O-])cc(C(C)(C)C)c1O	none (no result: PTEN del growth, bCat KO growth)
CN1Cc2c(c(C#N)c(N)n(C)c2=S)CC1(C)C	none (no result: PTEN del growth, bCat KO growth)
O=C(COc1ccc(Cl)cc1)N1CCN(Cc2ccccc2)CC1	none
Cc1ccc(CN2CCCC(C(=O)c3sccc3C)C2)o1 (stereo not drawn)	none (no result: PTEN del growth, bCat KO growth)
O=C(c1ccccc1)C1CCCN(Cc2nc(-c3cnccn3)no2)C1 (stereo not drawn)	none (no result: PTEN del growth, bCat KO growth)
COc1ccc(-n2c(SC)nc3ccccc3c2=O)cc1	none
CCOP(=O)(Cc1cc(C#N)oc1C)OCC	none
O=Cc1cn(CCCOc2ccccc2)c2ccccc12	Lmaj promast 65.8
CCCCn1c(O)c(C(C)=NCc2cc(OC)cc(OC)c2)c(=O)[nH]c1=O	none
Nc1ccncc1Cl	none (no result: PTEN del growth, bCat KO growth)
Cc1ccc(C2N(c3ccccn3)C(=O)C3CCCN32)o1 (stereo not drawn)	none (no result: PTEN del growth, bCat KO growth)
COc1ccccc1CN1CCN(C(=O)COc2ccccc2)CC1	none
O=C1C2CCN(CC2)C1Cc1ccc(OCc2ccccc2)cc1 (stereo not drawn)	Lmaj promast 100.1 (no result: PTEN del growth, bCat KO growth)
C(#CCN1CCOCC1)COC/C=C/c1ccccc1	none
O=C1NC(=O)C2(Cc3c(nc4ccccn4c3=O)N3CCCCCC32)C(=O)N1Cc1ccccc1 (stereo not drawn)	Lmaj promast 96.7
CCCCOc1ccc(CCN)cc1Cl	Lmaj promast 89.5
COc1ccc(N2C(=O)/C(=C/C=C/c3ccccc3[N+](=O)[O-])C(=O)NC2=S)cc1	Lmaj promast 92.1 (no result: PTEN del growth, bCat KO growth)
CSC(=Nc1ccccc1)c1c(O)n(C)c(=O)n(C)c1=O	none
C/C(=N\NC(=S)Nc1ccccc1)c1c(O)n(C)c(=O)n(C)c1=O	none
O=C1Nc2ccc(Br)cc2C(c2ccccc2Cl)=NC1O (stereo not drawn)	none (no result: PTEN del growth, bCat KO growth)
Brc1ccc2c(c1)C(OC1CN3CCC1CC3)c1ccccc1CS2 (stereo not drawn)	PTEN del growth 2.9, bCat KO growth 6.0, Lmaj promast 100.3
COc1ccc(N2C(=O)NC(=O)/C(=C/c3ccc(N4CCOCC4)cc3)C2=O)cc1	none (no result: PTEN del growth, bCat KO growth)
